From PMC10625806 (European journal of pharmaceutical sciences : official …, 2018)
Several values for one entry are separate records, joined by “and”; a condition that tells them apart may be missing. Equal values may be shown once.

Columns and labels:
OXE receptor [1] = target: OXE receptor (Homo sapiens, UniProt Q8TDS5); assay: 5-oxo-ETE-induced calcium mobilization in human neutrophils; type: cell-based; details: for times less potent than 264: ratio of IC50, calcium mobilization in human neutrophils
Sequence of OXE receptor (Homo sapiens, UniProt Q8TDS5) (Q8TDS5 whole entry): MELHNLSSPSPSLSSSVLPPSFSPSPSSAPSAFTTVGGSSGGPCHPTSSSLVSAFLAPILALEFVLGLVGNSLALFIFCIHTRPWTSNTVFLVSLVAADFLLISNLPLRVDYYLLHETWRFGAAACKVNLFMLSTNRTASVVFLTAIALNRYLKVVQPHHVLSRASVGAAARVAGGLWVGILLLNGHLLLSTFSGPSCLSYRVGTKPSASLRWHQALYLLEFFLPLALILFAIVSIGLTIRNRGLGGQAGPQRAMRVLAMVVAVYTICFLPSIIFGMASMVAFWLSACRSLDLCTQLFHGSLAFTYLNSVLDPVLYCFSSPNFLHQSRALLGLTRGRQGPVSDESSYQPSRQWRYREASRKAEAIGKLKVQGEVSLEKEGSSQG

[2] = Plasma levels of 264 and its metabolites after oral gavage to monkeys; type: in vivo, cynomolgus monkeys
Outline: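 An ethanolic stock was added to 10 volumes of 20 mM NaHCO3, vortexed, made fresh for each animal and gavaged at 30 or 75 mg/kg (30 mg/kg to 4 animals). Blood (1 ml) was collected in heparinized tubes up to 24 h and centrifuged to plasma. Extracts were run on Kinetex C18 RP-HPLC (H2O/MeCN, 0.02% HOAc; 30–65% MeCN over 1–20 min). Metabolites were identified by co-chromatography with standards.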

OXE receptor [3] = details: stated without experiment in this paper; ref not given; cited from earlier work
OXE receptor [4] = assay: 5-oxo-ETE-induced actin polymerization in monkey neutrophils; type: cell-based, cynomolgus monkey; details: read-out: IC50, inhibition of 5-oxo-ETE-induced actin polymerization, 5-oxo-ETE 10 nM
[5] = Solubility in aqueous solutions; type: physicochemical; details: even as the carboxylate anion
[6] = Plasma levels of 264 after oral gavage to rats; type: in vivo, Sprague-Dawley rats; details: rat
Outline: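 Test compound was dissolved in EtOH (100 μl), added to 20 mM NaHCO3 pH 8.0 (1 ml), vortexed, and the whole suspension given by gavage at 5–30 mg/kg to Sprague-Dawley rats (200–250 g) fasted 3 h. Rats were killed with CO2 at set times, and blood was taken by cardiac puncture. Plasma was solid-phase extracted with an internal standard and run on Novapak C18 RP-HPLC (70–100% MeOH, 0.02% HOAc, 15 min, 30 °C).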

[7] = Metabolism of 264 by monkey liver microsomes; type: in vitro ADME, cynomolgus monkeys; details: 0.5 mg protein/ml; 264 100 μM; NADPH 2 mM; 4 h, 37 °C
Outline: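 Pooled male cynomolgus liver microsomes in PBS were incubated with test compound and NADPH, then stopped with MeOH and cooling to 0 °C. Products were analysed by precolumn extraction/RP-HPLC on a Kinetex C18 column (1 ml/min, 35 °C, 0.02% HOAc) using 61–82% MeOH over 63 min or 38–70% MeCN over 78 min. Metabolites were assigned by co-chromatography with authentic standards and by UV spectra.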

feline OXE receptor = details: ref Cossette et al., 2015; cited from earlier work
[8] = cynomolgus, cynomolgus monkey, plasma, po, 75 mg/kg
[9] = monkey, oral gavage 30 mg/kg 264
[10] = monkey, oral gavage 75 mg/kg 264

CC(O)CCCCc1cc2ccc(Cl)cc2n1C(=O)CC(C)CC(=O)O (stereo not drawn) [ω2-hydroxy-264, 5-[6-Chloro-2-(5-hydroxy-hexyl)-indol-1-yl]-3-methyl-5-oxo-pentanoicacid]
IC50 (OXE receptor [1]): 3.3 µM | times less potent than 264 (OXE receptor [1]): ~400 times | concentration at 24 h [2, 8]: ~9 µM | plasma concentration relative to that of 264 between 8 and 12 h ([2]; monkey, oral 30 mg/kg 264, 8-12 h): about 5 times | plateau plasma concentration between 1 and 4 h [2, 9]: ~ 9 μM | maximal plasma levels [2, 10]: ~ 28 μM

CC(CC(=O)O)CC(=O)n1c(CCCCCCO)cc2ccc(Cl)cc21 (stereo not drawn) [ω1-hydroxy-264, 5-[6-Chloro-2-(6-hydroxy-hexyl)-indol-1-yl]-3-methyl-5-oxo-pentanoic acid]
IC50 (OXE receptor [1]): 0.53 µM

CC(CC(=O)O)CC(=O)n1c(CCCCCC(=O)O)cc2ccc(Cl)cc21 (stereo not drawn) [ω-carboxy-264, 6-[1-(4-Carboxy-3-methyl-butyryl)-6-chloro-1H-indol-2-yl]-hexanoicacid]
IC50 (OXE receptor [1]): 13 µM

CC(=O)CCCCc1cc2ccc(Cl)cc2n1C(=O)CC(C)CC(=O)O (stereo not drawn) [ω2-oxo-264, 5-[6-Chloro-2-(5-oxo-hexyl)-indol-1-yl]-3-methyl-5-oxo-pentanoic acid]
IC50 (OXE receptor [1]): 1.4 µM | times less potent than 264 (OXE receptor [1]): ~170 times | Tmax ([2]; cynomolgus, cynomolgus monkey, plasma, po, 30 mg/kg): 4 h | Tmax [2, 8]: 8 to 12 h | maximal plasma levels [2, 9]: ~ 4 μM | maximal plasma levels [2, 10]: ~ 12 μM

CCCCCCc1cc2ccc(Cl)cc2n1C(=O)C[C@H](C)CC(=O)O (single isomer, unassigned) [S-enantiomer]
antagonist activity of enantiomer (OXE receptor [3]): potent antagonist activity

CCCCCCc1cc2ccc(Cl)cc2n1C(=O)CC(C)CC(=O)O (stereo not drawn) [compound 264]
IC50 (OXE receptor [4]): […] | solubility in aqueous solutions [5]: not very soluble | plasma concentration after 4 h ([6]; oral 10 mg/kg, 4 h): […] | plasma level after 1 h ([6]; oral 30 mg/kg, 1 h): about 16 μM | maximum plasma concentration ([6]; oral gavage 10 mg/kg): […] | time of maximum plasma concentration ([6]; oral gavage 10 mg/kg): […] | plasma concentration by 30 min ([6]; oral gavage 10 mg/kg, 30 min): […] | plasma concentration after 1 h versus dose ([6]; oral gavage 5, 10 and 30 mg/kg, 1 h): […] | plasma concentration at 8 h ([2]; monkey, oral 30 mg/kg, 8 h): […] | plasma amounts after 24 h ([2]; monkey, oral 30 mg/kg, 24 h): smaller, but detectable, amounts | plasma concentration at 24 h ([2]; monkey, oral 75 mg/kg 264, 24 h): […] | plasma concentration after 8 h ([2]; monkey, oral 75 mg/kg, 8 h): […] | plasma concentrations over 24 h ([2]; monkey, oral 75 mg/kg, over 24 h): […] | maximal plasma levels [2, 9]: […] | time of maximal plasma levels [2, 9]: […] | time of maximal plasma levels [2, 10]: […] | maximal plasma levels ([2]; monkey, oral gavage 75 mg/kg 264, 75 mg/kg): […] | conversion to more polar metabolites [7]: almost completely converted | antagonism of the feline OXE receptor (feline OXE receptor): only a weak OXE receptor antagonist

CC(CC(=O)O)CC(=O)n1c(CCCC(=O)O)cc2ccc(Cl)cc21 (stereo not drawn) [dinor-ω-carboxy-264, 5-[2-(3-Carboxy-propyl)-6-chloro-indol-1-yl]-3-methyl-5-oxo-pentanoicacid]
IC50 (OXE receptor [1]): 5.7 µM

CCCCCCc1cc2ccc(Cl)cc2n1C(=O)CC(C)CC(=O)O (single isomer, unassigned) [R-enantiomer]
antagonist activity of enantiomer (OXE receptor [3]): inactive
